# Results taken from ChEMBL document CHEMBL5120858, “Structure-activity relationship and antitumor activity of 1,4-pyrazine-containing inhibitors of histone acetyltransferases P300/CBP” (Eur J Med Chem, 2022).
# Tests used:
# [1] = biological target: T1, Histone acetyltransferase p300 (Homo sapiens, UniProt Q09472); assay: Inhibition of human p300 HAT domain (1195 to 1673 residues) using histone H3 peptide and acetyl-coA as substrates preincubated for 10 mins followed by substrate addition and measured after 30 mins by beckman scintillation counting analysis
# T1 sequence (Q09472 whole entry, the tested form may be a part): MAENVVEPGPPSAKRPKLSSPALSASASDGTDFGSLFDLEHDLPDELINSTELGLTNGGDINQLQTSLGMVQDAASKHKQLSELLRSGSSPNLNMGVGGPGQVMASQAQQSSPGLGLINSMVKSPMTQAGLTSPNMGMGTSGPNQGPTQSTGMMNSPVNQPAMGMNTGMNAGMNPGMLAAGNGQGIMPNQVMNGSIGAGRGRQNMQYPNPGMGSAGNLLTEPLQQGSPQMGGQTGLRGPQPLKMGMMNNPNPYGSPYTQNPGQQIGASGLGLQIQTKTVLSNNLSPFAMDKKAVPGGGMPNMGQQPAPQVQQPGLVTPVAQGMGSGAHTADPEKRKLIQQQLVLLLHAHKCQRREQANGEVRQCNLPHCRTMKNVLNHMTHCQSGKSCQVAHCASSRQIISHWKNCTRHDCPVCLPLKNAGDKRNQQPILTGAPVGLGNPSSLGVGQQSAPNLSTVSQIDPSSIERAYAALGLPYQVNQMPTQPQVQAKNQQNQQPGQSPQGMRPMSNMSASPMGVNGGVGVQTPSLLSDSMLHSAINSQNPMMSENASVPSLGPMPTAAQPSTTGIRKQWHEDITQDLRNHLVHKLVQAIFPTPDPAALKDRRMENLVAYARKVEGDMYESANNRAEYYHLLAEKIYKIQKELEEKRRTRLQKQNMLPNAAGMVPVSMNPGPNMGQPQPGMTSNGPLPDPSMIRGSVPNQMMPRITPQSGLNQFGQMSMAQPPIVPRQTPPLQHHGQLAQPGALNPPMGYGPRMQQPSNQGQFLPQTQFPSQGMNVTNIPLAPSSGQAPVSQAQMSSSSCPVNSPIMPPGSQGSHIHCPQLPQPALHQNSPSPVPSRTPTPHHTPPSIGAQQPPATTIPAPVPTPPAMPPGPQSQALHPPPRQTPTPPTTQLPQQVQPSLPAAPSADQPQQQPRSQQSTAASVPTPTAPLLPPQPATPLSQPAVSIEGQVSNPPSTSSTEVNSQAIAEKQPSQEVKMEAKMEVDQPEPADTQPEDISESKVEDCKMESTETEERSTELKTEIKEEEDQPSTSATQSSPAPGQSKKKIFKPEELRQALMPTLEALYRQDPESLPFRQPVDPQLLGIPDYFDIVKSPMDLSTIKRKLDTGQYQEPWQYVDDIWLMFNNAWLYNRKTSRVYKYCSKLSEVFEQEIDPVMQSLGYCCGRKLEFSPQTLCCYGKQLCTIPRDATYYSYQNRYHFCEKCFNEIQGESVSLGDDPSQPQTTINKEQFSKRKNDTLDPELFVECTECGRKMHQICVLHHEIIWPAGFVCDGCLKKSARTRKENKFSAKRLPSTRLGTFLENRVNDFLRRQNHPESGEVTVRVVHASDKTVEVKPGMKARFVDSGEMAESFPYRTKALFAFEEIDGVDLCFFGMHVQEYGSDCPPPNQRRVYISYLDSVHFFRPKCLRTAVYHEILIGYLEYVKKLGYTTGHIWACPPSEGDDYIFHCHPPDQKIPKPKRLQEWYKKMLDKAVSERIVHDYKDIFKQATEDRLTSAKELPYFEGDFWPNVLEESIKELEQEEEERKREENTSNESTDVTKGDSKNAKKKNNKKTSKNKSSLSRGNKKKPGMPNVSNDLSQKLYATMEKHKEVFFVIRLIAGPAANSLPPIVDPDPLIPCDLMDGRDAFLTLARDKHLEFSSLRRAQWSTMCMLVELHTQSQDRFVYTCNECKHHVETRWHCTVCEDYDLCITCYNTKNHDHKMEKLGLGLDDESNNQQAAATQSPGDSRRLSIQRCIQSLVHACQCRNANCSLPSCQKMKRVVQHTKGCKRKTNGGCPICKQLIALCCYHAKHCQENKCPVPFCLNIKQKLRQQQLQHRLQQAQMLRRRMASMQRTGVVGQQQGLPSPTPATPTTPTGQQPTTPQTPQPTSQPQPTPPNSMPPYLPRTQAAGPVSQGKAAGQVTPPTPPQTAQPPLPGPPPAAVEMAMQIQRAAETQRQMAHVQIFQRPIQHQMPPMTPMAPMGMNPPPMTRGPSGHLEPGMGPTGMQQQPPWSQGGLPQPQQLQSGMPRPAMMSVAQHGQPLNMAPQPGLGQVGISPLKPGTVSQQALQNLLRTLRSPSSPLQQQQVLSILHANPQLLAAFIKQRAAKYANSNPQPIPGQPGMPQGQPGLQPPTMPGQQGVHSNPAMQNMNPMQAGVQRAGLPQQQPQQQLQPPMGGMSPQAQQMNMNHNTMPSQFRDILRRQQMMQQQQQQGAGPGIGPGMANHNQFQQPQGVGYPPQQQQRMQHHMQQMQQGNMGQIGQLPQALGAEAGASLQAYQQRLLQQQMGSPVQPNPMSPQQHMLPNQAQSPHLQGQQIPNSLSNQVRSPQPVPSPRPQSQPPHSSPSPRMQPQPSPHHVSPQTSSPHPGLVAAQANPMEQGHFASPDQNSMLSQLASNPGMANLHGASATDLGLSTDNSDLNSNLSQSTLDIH
# Method in brief: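 Radiometric HAT assay. Enzyme at 10 nM was preincubated with graded compound for 10 min at 25 °C in 50 mM phosphate pH 7.0 with 0.01% Brij-35. Reaction started with H3 (1-21) peptide (20 μM) plus Ac-CoA (1 μM ³H-Ac-CoA + 19 μM unlabelled) and run 30 min at 25 °C. Stopped with formic acid, spotted on P81 paper, washed with NaHCO₃ and scintillation counted. IC₅₀ from sigmoidal fit, mean of ≥3 experiments.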
# [2] = biological target: T1, Histone acetyltransferase p300; assay: Inhibition of human p300 HAT domain (1195 to 1673 residues) at 10 uM using histone H3 peptide and acetyl-coA as substrates preincubated for 10 mins followed by substrate addition and measured after 30 mins by beckman scintillation counting analysis relative to control; settings: time 40.0 min
# Method in brief: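 Single-concentration screen at 10 μM in the radiometric p300 HAT domain assay: enzyme 10 nM, pH 7.0 phosphate/Brij-35, 10 min preincubation, then H3(1-21) peptide 20 μM plus ³H/unlabelled Ac-CoA (20 μM total), 30 min at 25 °C. Filter-bound ³H-acetylated peptide was counted, and the value is given as % inhibition.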
# [3] = biological target: T1, Histone acetyltransferase p300; assay: Inhibition of biotinylated histone H4 peptide binding to His-tagged human p300 HAT domain (1195 to 1673 residues) assessed as reduction in alpha signal incubated for 1 hr by amplified luminescent proximity homogeneous assay
# Method in brief: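 AlphaScreen binding assay in PBS with 0.5% BSA: His6-tagged p300 HAT (125 nM) on nickel chelate acceptor beads and biotinylated H4 peptide (30 nM) on streptavidin donor beads, with a dilution series of compound. After 1 h, signal was read with excitation at 680 nm and emission at 570 nm, and IC50 came from a sigmoidal dose-response fit.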
# Kasumi 1 [4] = assay: Inhibition of histone H3 acetylation at lysine 9 residue in human Kasumi 1 cells incubated for 12 hrs by Western blot analysis; assay type: functional, cell-based; settings: dose 5-10 µM, DDE = dose-dependent effect
# Method in brief: (§1)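 Kasumi-1 cells (10⁶ per well) exposed to a range of compound concentrations for 12 h. Total histones extracted and 2 μg protein resolved by SDS-PAGE, then transferred to PVDF. Blots probed with antibodies to H3K9Ac, H3K18Ac, H3K27Ac and total H3, with anti-rabbit IgG secondary.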
# Kasumi 1 [5] = assay: Inhibition of histone H3 acetylation at lysine 27 residue in human Kasumi 1 cells incubated for 12 hrs by Western blot analysis; assay type: functional, cell-based; settings: dose 5-10 µM, DDE = dose-dependent effect; method in brief: as §1
SMILES,IC50 [1] [µM],inhibition [2] [%],IC50 [3] [µM],inhibition (Kasumi 1 [4]),inhibition (Kasumi 1 [5])
COc1ccc(-c2ncc(OCC3CCNCC3)nc2-c2ccc(OC)cc2)cc1,> 10,38,,,
Nc1ccc(-c2ccc(-c3ncc(OCC4CCNCC4)nc3-c3ccc(-c4ccc(N)cc4)cc3)cc2)cc1,2.3,,,,
NCCOc1cnc(-c2ccc(Br)cc2)c(-c2ccc(Br)cc2)n1,> 10,5.4,,,
N#Cc1ccc(-c2nc(OCC3CCNCC3)cnc2-c2ccc(Br)cc2)cc1,> 10,21,,,
FC(F)(F)c1ccc(-c2ncc(OCC3CCNCC3)nc2-c2ccc(C(F)(F)F)cc2)cc1,> 10,34,,,
c1ccc(-c2cc(OCC3CCNCC3)cnc2-c2ccccc2)cc1,46.3,,,,
Brc1ccc(-c2ncc(OCC3CCNCC3)nc2-c2ccc(Br)cc2)cc1,5.7,72.5,27,,
N#Cc1ccc(-c2ncc(OCC3CCNCC3)nc2-c2ccc(C#N)cc2)cc1,> 10,0,,,
c1ccc(-c2ccc(-c3ncc(OCC4CCNCC4)nc3-c3ccc(-c4ccccn4)cc3)cc2)nc1,> 10,37,,,
Brc1cccc(-c2ncc(OCC3CCNCC3)nc2-c2cccc(Br)c2)c1,9.9,,,,
CNCCOc1cnc(-c2ccc(Br)cc2)c(-c2ccc(Br)cc2)n1,> 10,19.6,,,
OCc1ccc(-c2ncc(OCC3CCNCC3)nc2-c2ccc(CO)cc2)cc1,10,48.2,,,
CC(=O)NCCOc1cnc(-c2ccc(Br)cc2)c(-c2ccc(Br)cc2)n1,> 10,0,,,
CN(C)Cc1ccc(-c2ncc(OCC3CCNCC3)nc2-c2ccc(CN(C)C)cc2)cc1,> 10,,,,
CNCCCCOc1cnc(-c2ccc(Br)cc2)c(-c2ccc(Br)cc2)n1,> 10,,,,
NCc1ccc(-c2ncc(OCC3CCNCC3)nc2-c2ccc(CN)cc2)cc1,2.8,,,Dde,Dde
